Test results taken from ChEMBL document CHEMBL1138024, “Aryl urea analogs with broad-spectrum antibacterial activity” (Bioorg Med Chem Lett, 2004).
In brackets after ≈: the same amount, converted by molar mass.

Tests used:
Format in all cases: functional
[1] = test system: Staphylococcus aureus; test: In vitro antibacterial activity against Staphylococcus aureus; value ranges from 6-12 uM
[2] = test system: Staphylococcus aureus; test: In vitro antibacterial activity against Staphylococcus aureus; value ranges from 12-25 uM
[3] = test system: Staphylococcus aureus; test: In vitro antibacterial activity against Staphylococcus aureus
[4] = test system: Staphylococcus aureus; test: In vitro antibacterial activity against Staphylococcus aureus; value ranges from 3-6 uM
[5] = test system: Klebsiella pneumoniae; test: Minimum inhibitory concentration against Klebsiella pneumoniae ATCC 13383; value ranges from 3-6 uM
[6] = test system: Enterococcus faecium; test: Minimum inhibitory concentration against Enterococcus faecium ATCC 6569; value ranges from 6-12 uM
[7] = test system: Staphylococcus aureus; test: Minimum inhibitory concentration against Staphylococcus aureus ATCC 13709; value ranges from 3-6 uM
[8] = test system: Staphylococcus aureus; test: Minimum inhibitory concentration against Staphylococcus aureus ATCC 13709 (+4% BSA); value ranges from 25-50 uM
Method in brief: (§1)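 Same microdilution MIC against S. aureus ATCC 13709, but with 4% bovine serum albumin in the wells. Compound in 0.5% DMSO in water, inoculum about 10³–10⁴ CFU/well, duplicates. Growth was read as A595 after 20–24 h at 37°C against a compound-free control. MIC is reported as the range between full inhibition and viable growth.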

[9] = test system: Huh-7; test: Cytotoxic concentration against Huh7 cells at 48 hours in MTT assay; value ranges from 50-100 uM; conditions: Homo sapiens, Huh-7, 48 h
[10] = test system: Pseudomonas aeruginosa; test: Minimum inhibitory concentration against Pseudomonas aeruginosa ATCC 25416
[11] = test system: Proteus vulgaris; test: Minimum inhibitory concentration against Proteus vulgaris ATCC 8427; value ranges from 12-25 uM
[12] = test system: Enterococcus faecalis; test: Minimum inhibitory concentration against Enterococcus faecalis ATCC 29212; value ranges from 6-12 uM
[13] = test system: Streptococcus pyogenes; test: Minimum inhibitory concentration against Streptococcus pyogenes ATCC 49399; value ranges from 3-6 uM
[14] = test system: Escherichia coli; test: Minimum inhibitory concentration against Escherichia coli ATCC 25922; value ranges from 12-25 uM
[15] = test system: Staphylococcus aureus; test: In vitro antibacterial activity against Staphylococcus aureus; value ranges from 25-50 uM
[16] = test system: Klebsiella pneumoniae; test: Minimum inhibitory concentration against Klebsiella pneumoniae ATCC 13383; value ranges from 6-12 uM
[17] = test system: Streptococcus pyogenes; test: Minimum inhibitory concentration against Streptococcus pyogenes ATCC 49399; value ranges from 6-12 uM
[18] = test system: Enterococcus faecium; test: Minimum inhibitory concentration against Enterococcus faecium ATCC 6569
[19] = test system: Enterococcus faecalis; test: Minimum inhibitory concentration against Enterococcus faecalis ATCC 29212; value ranges from 3-6 uM
[20] = test system: Huh-7; test: Cytotoxic concentration against Huh7 cells at 48 hours in MTT assay; value ranges from 12.5-25 uM; conditions: Homo sapiens, Huh-7, 48 h
[21] = test system: Staphylococcus aureus; test: Minimum inhibitory concentration against Staphylococcus aureus ATCC 13709 (+4% BSA); value ranges from 12-25 uM; method in brief: as §1
[22] = test system: Escherichia coli; test: Minimum inhibitory concentration against Escherichia coli ATCC 25922; value ranges from 6-12 uM
[23] = test system: Staphylococcus aureus; test: In vitro antibacterial activity against Staphylococcus aureus; value ranges from 50-100 uM

FC(F)(F)c1ccc(N/C(S)=N/CCCNCc2cc(Br)cc(Br)c2)cc1
MIC [1]: 12 µM (≈ 6.3 µg/mL)

S=C(NCCCNCc1cc(Br)cc(Br)c1)Nc1ccc(I)cc1
MIC [2]: 25 µM (≈ 14.6 µg/mL)

CN(CCCNC(=O)Nc1ccc(C(F)(F)F)cc1)Cc1cc(Br)cc(Br)c1
MIC [3]: > 100 µM

CCOc1c(Br)cc(Br)cc1CNCCCNC(=O)Nc1ccc(C(F)(F)F)cc1
MIC [4]: 6 µM (≈ 3.32 µg/mL)
MIC [5]: 6 µM (≈ 3.32 µg/mL)
MIC [6]: 12 µM (≈ 6.64 µg/mL)
MIC [7]: 6 µM (≈ 3.32 µg/mL)
MIC [8]: 50 µM (≈ 27.7 µg/mL)
CC50 [9]: 100 µM
MIC [10]: > 100 µM
MIC [11]: 25 µM (≈ 13.8 µg/mL)
MIC [12]: 12 µM (≈ 6.64 µg/mL)
MIC [13]: 6 µM (≈ 3.32 µg/mL)
MIC [14]: 25 µM (≈ 13.8 µg/mL)

CCOc1ccc(Br)cc1CNCCCNC(=O)Nc1ccc(C(F)(F)F)cc1
MIC [1]: 12 µM (≈ 5.69 µg/mL)

S=C(NCCCNCc1cc(Br)cc(Br)c1)Nc1ccc(Cl)c(Cl)c1
MIC [4]: 6 µM (≈ 3.16 µg/mL)

O=C(NCCCNCc1cccc(-c2ccccc2)c1)Nc1ccc(C(F)(F)F)cc1
MIC [1]: 12 µM (≈ 5.13 µg/mL)

COc1cccc(N/C(S)=N/CCCNCc2cc(Br)cc(Br)c2)c1
MIC [15]: 50 µM (≈ 24.4 µg/mL)

O=C(NCCCNCc1ccccc1OC(F)(F)F)Nc1ccc(C(F)(F)F)cc1
MIC [2]: 25 µM (≈ 10.9 µg/mL)

O=C(NCCCNCc1cc(Br)cc(Br)c1)Nc1ccc(Cl)cc1
MIC [1]: 12 µM (≈ 5.71 µg/mL)

Fc1ccc(N/C(S)=N/CCCNCc2cc(Br)cc(Br)c2)cc1
MIC [2]: 25 µM (≈ 11.9 µg/mL)

O=C(NCCCNCc1ccc(Cl)c(Cl)c1)Nc1ccc(C(F)(F)F)cc1
MIC [4]: 6 µM (≈ 2.52 µg/mL)

O=C(NCCCNCc1cc(Br)cc(Br)c1)Nc1ccc(C(F)(F)F)cc1
MIC [4]: 6 µM (≈ 3.05 µg/mL)
MIC [16]: 12 µM (≈ 6.11 µg/mL)
MIC [7]: 6 µM (≈ 3.05 µg/mL)
MIC [8]: 50 µM (≈ 25.5 µg/mL)
MIC [10]: > 100 µM
MIC [11]: 25 µM (≈ 12.7 µg/mL)
MIC [12]: 12 µM (≈ 6.11 µg/mL)
MIC [14]: 25 µM (≈ 12.7 µg/mL)
MIC [17]: 12 µM (≈ 6.11 µg/mL)
MIC [18]: > 100 µM

FC(F)(F)c1cccc(N/C(S)=N/CCCNCc2cc(Br)cc(Br)c2)c1
MIC [1]: 12 µM (≈ 6.3 µg/mL)

COc1ccc(-c2ccc(CNCCCNC(=O)Nc3ccc(C(F)(F)F)cc3)cc2)cc1
MIC [4]: 6 µM (≈ 2.74 µg/mL)

COc1ccc(N/C(S)=N/CCCNCc2cc(Br)cc(Br)c2)cc1
MIC [15]: 50 µM (≈ 24.4 µg/mL)

S=C(NCCCNCc1cc(Br)cc(Br)c1)Nc1cccc(Br)c1
MIC [1]: 12 µM (≈ 6.43 µg/mL)

O=C(NCCCNCc1cc(Br)cc(Br)c1)Nc1ccc(Cl)c(Cl)c1
MIC [4]: 6 µM (≈ 3.06 µg/mL)

O=C(NCCCNCc1ccc(Oc2ccccc2)cc1)Nc1ccc(C(F)(F)F)cc1
MIC [19]: 6 µM (≈ 2.66 µg/mL)
MIC [4]: 6 µM (≈ 2.66 µg/mL)
MIC [16]: 12 µM (≈ 5.32 µg/mL)
CC50 [20]: 25 µM
MIC [7]: 6 µM (≈ 2.66 µg/mL)
MIC [21]: 25 µM (≈ 11.1 µg/mL)
MIC [22]: 12 µM (≈ 5.32 µg/mL)
MIC [10]: > 100 µM
MIC [11]: 25 µM (≈ 11.1 µg/mL)
MIC [13]: 6 µM (≈ 2.66 µg/mL)
MIC [18]: > 100 µM

O=C(NCCCNCc1cc(F)cc(F)c1)Nc1ccc(C(F)(F)F)cc1
MIC [23]: 100 µM (≈ 38.7 µg/mL)

COc1ccccc1-c1ccc(CNCCCNC(=O)Nc2ccc(C(F)(F)F)cc2)cc1
MIC [1]: 12 µM (≈ 5.49 µg/mL)

CC(=O)Nc1ccc(CNCCCNC(=O)Nc2ccc(C(F)(F)F)cc2)cc1
MIC [3]: > 100 µM

S=C(NCCCNCc1cc(Br)cc(Br)c1)Nc1cccc(Cl)c1
MIC [1]: 12 µM (≈ 5.9 µg/mL)
